Among the data in PubChem BioAssay AID504331 (Broad Institute, 2011) are activity change, negative = cytotoxicity and AC50 values, retold here.

Structures are written as SMILES. Values joined by “and” are separate entries in the source; they are usually repeats but may differ in a detail not shown here. Identical values can stand only once. Active and inactive are the calls of the source.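 Rule for the calls: active = compounds that lower cell viability with a fitted AC50 at most ten times their top valid dose; inconclusive = flat fit showing 30 to 70 percent loss, or poor fit; inactive = the rest.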

Test system in the first assay: not listed separately
Nature of the assay: toxicity in U2OS HRE-luc cells, iron medium, dose response, cytotoxicity control for HIF pathway activator project, iron-supplemented medium, dry powder (AID 504331). The following applies: U2OS HRE-luc cells viability, CellTiter-Glo luminescence; at 38 µM (top of the series). In a few lines:
(§1)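 system = human U2OS osteosarcoma cells with 3xHRE-driven luciferase reporter | quantity = 6,000 cells per well | buffer or medium = phenol red-free DMEM, 10% FBS, 50 µM final ferric nitrate | dosing = 8 concentrations, 3-fold dilution steps | times = cells plated 24 h before dosing, 24 h compound exposure at 37 °C | technique = viability luminescence, CellTiter-Glo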
In general terms: Cellular ATP, detected with luciferase, serves as a proxy for viable cell number.
`c1ccc(-c2nnc(-c3ccccn3)nc2N2CCC(N3CCOCC3)CC2)cc1`: the activity change, negative = cytotoxicity was 5.36% (inactive).
Still for that read-out and setting: in the case of `O=C(c1cc(-c2ccccc2)on1)N1CCC(CO)CC1` it was 7.47% (inactive).
On the same count and under the same terms, as for `O=C(Nc1cn2ccccc2n1)c1cc(-c2ccccc2)on1`, the figure is 15.5% (inactive); as for `OCCCNc1nc(-c2ccccn2)nnc1-c1ccccc1`, 12.8% (inactive); as for `O=C(NCCCO)c1cc(-c2ccccc2)on1`, -4.34% (inactive).
As for `O=C(NCC1CC1)c1cc(-c2ccccc2)on1`, the activity change, negative = cytotoxicity was 20.9% (inactive).
Still for that read-out and setting: in the case of `Oc1ccc(CN2CCC(Cc3ccccc3)CC2)c2cccnc12` it was -1.73% (inactive).
The same measure, in the same setting: as for `c1ccc(-c2nnc(-c3ccccn3)nc2NCC2CCOCC2)cc1`, the figure is 5.99% (inactive).
On the same count and under the same terms, in the case of `O=C(Nc1nc2ccccc2s1)c1cc(-c2ccccc2)on1` it was 11.3% (inactive); in that of `CN1CCN(C(=O)c2cc(-c3ccccc3)on2)CC1`, 2.12% (inactive); in that of `CCCCNC(=O)c1cc(-c2ccccc2)on1`, 5.24% (inactive).
As to `CN(C)c1nc(-c2ccccn2)nnc1-c1ccccc1`, the activity change, negative = cytotoxicity is 13.9% (inactive).
On the same count and under the same terms, in the case of `c1ccc(CNc2nc(-c3ccccn3)nnc2-c2ccccc2)cc1` it was 0.83% (inactive).
Same read-out and setting: as for `CN1CCN(c2nc(-c3ccccn3)nnc2-c2ccccc2)CC1`, the figure is -22.1% (inactive); as for `CC(C)(C)CCNc1nc(-c2ccccn2)nnc1-c1ccccc1`, -21.1% (inactive).
In the case of `Cn1c(-c2ccccc2)cnc1NC(=O)c1cc(-c2ccccc2)on1`, the activity change, negative = cytotoxicity is -7.51% (inactive).
In the case of `O=C(c1cc(-c2ccccc2)on1)N1CCc2cccnc21`, the activity change, negative = cytotoxicity is -7.82% (inactive).
Same read-out and setting: as for `O=C(NCC1CCCCC1)c1cc(-c2ccccc2)on1`, the figure is -8.74% (inactive).
Same read-out and setting: as for `O=C(Nc1nnc(-c2ccccc2)s1)c1cc(-c2ccccc2)on1`, the figure is 13.2% (inactive); as for `c1ccc(-c2nnc(-c3ccccn3)nc2N2CCC(C3CCCCC3)C2)cc1` (centres undefined), 0.423% (inactive); as for `Cc1ccccc1CNc1nc(-c2ccccn2)nnc1-c1ccccc1`, -20% (inactive).
The same measure, in the same setting: in the case of `c1ccc(-c2nnc(-c3ccccn3)nc2NCCc2ccccn2)cc1` it was -1.62% (inactive); in that of `Cc1ccc(CNC(=O)c2cc(-c3ccccc3)on2)cc1`, -12.1% (inactive).
Regarding `O=C(NCCCn1ccnc1)c1cc(-c2ccccc2)on1`, the activity change, negative = cytotoxicity is -7.58% (inactive).
Same read-out and setting: in the case of `CN(C)CCNC(=O)c1cc(-c2ccccc2)on1` it was 11% (inactive).
On the same count and under the same terms, as for `c1ccc(-c2cccc(CNc3nc(-c4ccccn4)nnc3-c3ccccc3)c2)cc1`, the figure is -2.48% (inactive).
Still for that read-out and setting: as for `O=C(Nc1ncc2ccccc2n1)c1cc(-c2ccccc2)on1`, the figure is -12.2% (inactive); as for `CC(C)(C)CCNC(=O)c1cc(-c2ccccc2)on1`, -4% (inactive); as for `Cc1ccccc1CNC(=O)c1cc(-c2ccccc2)on1`, 4.84% (inactive).
Turning to `O=C(NCCN1CCOCC1)c1cc(-c2ccccc2)on1`, the activity change, negative = cytotoxicity is 12.9% (inactive).
The same measure, in the same setting: in the case of `c1ccc(-c2nnc(-c3ccccn3)nc2NCCCN2CCOCC2)cc1` it was 9.59% (inactive); in that of `c1ccc(-c2nnc(Nc3nc(-c4ccccn4)nnc3-c3ccccc3)s2)cc1`, 5.32% (inactive); in that of `Cc1ccc(NC(=O)c2cc(-c3ccccc3)on2)cn1`, -4.1% (inactive).
In the case of `c1ccc(-c2nnc(-c3ccccn3)nc2NCCN2CCOCC2)cc1`, the activity change, negative = cytotoxicity is -5.86% (inactive).
The same measure, in the same setting: in the case of `c1ccc(-c2nnc(-c3ccccn3)nc2N2CCN(c3ccncc3)CC2)cc1` it was 7.73% (inactive); in that of `Cc1cccc(CNC(=O)c2cc(-c3ccccc3)on2)c1`, -4.42% (inactive).
Same read-out and setting: as for `O=C(NCc1ccccc1)c1cc(-c2ccccc2)on1`, the figure is 6.28% (inactive).
On the same count and under the same terms, in the case of `O=C(NCCN1CCCCC1)c1cc(-c2ccccc2)on1` it was 14% (inactive); in that of `Cn1c(NC(=O)c2cc(-c3ccccc3)on2)nc2ccccc21`, 15.8% (inactive).
Take `O=C(NCCCN1CCOCC1)c1cc(-c2ccccc2)on1`: the activity change, negative = cytotoxicity was 11% (inactive).
Consider `C=CCNc1nc(-c2ccccn2)nnc1-c1ccccc1`, for which the activity change, negative = cytotoxicity is 6.06% (inactive).
Still for that read-out and setting: as for `c1ccc(-c2nnc(-c3ccccn3)nc2NCC2CC2)cc1`, the figure is 4.24% (inactive); as for `CC(C)(C)OC(=O)N1CCN(Cc2ccc(O)c3ncccc23)CC1`, 8.63% (inactive).
The same measure, in the same setting: in the case of `c1ccc(-c2nnc(-c3ccccn3)nc2NCc2cccnc2)cc1` it was 17% (inactive); in that of `O=C(NC1Cc2ccccc2C1)c1cc(-c2ccccc2)on1`, -12.2% (inactive).
Still for that read-out and setting: in the case of `Cc1cccc(NC(=O)c2cc(-c3ccccc3)on2)n1` it was -3.67% (inactive); in that of `O=C(NCCCCO)c1cc(-c2ccccc2)on1`, 1.09% (inactive).
For `O=C(c1cc(-c2ccccc2)on1)N1CCC(N2CCOCC2)CC1`, the activity change, negative = cytotoxicity was 5.61% (inactive).
Same read-out and setting: in the case of `O=C(Nc1ncc(-c2ccccc2)o1)c1cc(-c2ccccc2)on1` it was 1.13% (inactive); in that of `N#CC1(c2ccccc2)CCN(Cc2ccc(O)c3ncccc23)CC1`, 10.7% (inactive); in that of `O=C(Nc1nc(-c2ccccc2)cs1)c1cc(-c2ccccc2)on1`, 8.59% (inactive).
The same measure, in the same setting: as for `O=C(Nc1ccc2ccccc2n1)c1cc(-c2ccccc2)on1`, the figure is 13% (inactive); as for `O=C(Nc1cnc2ccccc2c1)c1cc(-c2ccccc2)on1`, -0.953% (inactive); as for `O=C(c1cc(-c2ccccc2)on1)N1CCC(N2CCCC2)CC1`, -1.03% (inactive).
Same read-out and setting: in the case of `Cc1cccc(CNc2nc(-c3ccccn3)nnc2-c2ccccc2)c1` it was -8.02% (inactive).

The test system of a further assay is U2OS HRE-luc cells viability, CellTiter-Glo luminescence. The assay is described as above.
Conditions: not given
In a few lines: as §1
As usually defined, the AC50 is the concentration at which the activity in the assay is half-maximal. For the compound `C[C@@H](Nc1nc(-c2ccccn2)nnc1-c1ccccc1)C1CCCCC1`, the AC50 is 32 µM.
Same read-out and setting: as for `Oc1ccc(CN2CCc3ccccc3C2)c2cccnc12`, the figure is 23.3 µM and 24.6 µM; as for `Oc1ccc(CN2CCC3CCCCC3C2)c2cccnc12` (centres undefined), 22.5 µM.
For `OCC1CCN(Cc2ccc(O)c3ncccc23)CC1`, the AC50 is 2.54 µM.
For `O=C(c1cc(-c2ccccc2)on1)N1CCN(c2ccncc2)CC1`, the AC50 is > 38 µM (inactive).
Still for that read-out and setting: as for `O=C(NC1CCc2ccccc2C1)c1cc(-c2ccccc2)on1` (centres undefined), the figure is > 38 µM (inactive); as for `c1ccc(-c2csc(Nc3nc(-c4ccccn4)nnc3-c3ccccc3)n2)cc1`, > 38 µM (inactive).
The same measure, in the same setting: in the case of `Oc1ccc(CNC2CCc3ccccc32)c2cccnc12` (centres undefined) it was 35.7 µM.
Still for that read-out and setting: as for `Oc1ccc(CNC2Cc3ccccc3C2)c2cccnc12`, the figure is 22.5 µM.
For the compound `COc1ccccc1N1CCN(Cc2ccc(O)c3ncccc23)CC1`, the AC50 is 33.2 µM.
Still for that read-out and setting: as for `Cn1c(-c2ccccc2)cnc1Nc1nc(-c2ccccn2)nnc1-c1ccccc1`, the figure is > 38 µM (inactive); as for `c1ccc(-c2nnc(-c3ccccn3)nc2NCc2ccccn2)cc1`, > 38 µM (inactive); as for `c1ccc(-c2nnc(-c3ccccn3)nc2N2CCC(c3ccccc3)C2)cc1` (centres undefined), 13.6 µM.
The same measure, in the same setting: as for `CC1CN(Cc2ccc(O)c3ncccc23)CC(C)O1` (centres undefined), the figure is 15.6 µM.
